This is an account of results in ChEMBL document CHEMBL3414506 (J Med Chem, 2015).

Data set [1] has as its target T1, Steroid 17-alpha-hydroxylase/17,20 lyase (Homo sapiens, UniProt P05093).
T1 sequence (P05093 whole entry): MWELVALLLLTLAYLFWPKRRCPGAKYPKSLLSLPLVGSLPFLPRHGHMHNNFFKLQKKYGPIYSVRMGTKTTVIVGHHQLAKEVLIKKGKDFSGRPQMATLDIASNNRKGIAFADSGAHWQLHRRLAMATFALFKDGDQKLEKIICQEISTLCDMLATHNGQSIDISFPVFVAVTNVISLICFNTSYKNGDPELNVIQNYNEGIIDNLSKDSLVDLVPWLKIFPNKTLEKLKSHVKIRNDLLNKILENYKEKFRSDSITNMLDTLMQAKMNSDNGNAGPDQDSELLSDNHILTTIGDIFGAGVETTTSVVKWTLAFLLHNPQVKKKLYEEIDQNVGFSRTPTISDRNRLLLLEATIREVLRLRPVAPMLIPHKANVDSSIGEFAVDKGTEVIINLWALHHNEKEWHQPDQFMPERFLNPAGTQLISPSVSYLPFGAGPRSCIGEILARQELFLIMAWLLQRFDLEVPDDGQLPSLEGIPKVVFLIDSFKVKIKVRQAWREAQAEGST
Put plainly: Inhibition of human CYP17 expressed in Escherichia coli. In outline:
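Whole-cell assay: intact Escherichia coli cells expressing human CYP17 used as the enzyme source; inhibition expressed as IC50.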

The test system of data set [2] is Plasma. Put plainly: Retention time in mouse plasma by reverse phase HPLC method. The format is ADME, cell-free. The procedure, abridged: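 Mouse plasma from male SCID mice dosed s.c. at 50 or 100 mg/kg, analysed by validated reverse-phase HPLC with an internal standard. Analyte resolved from the internal standard, a metabolite and endogenous plasma components. Calibration linear; inter- and intra-assay variability under 10%; detection limit 100 ng/mL.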

For data set [3], the target named is T1, Steroid 17-alpha-hydroxylase/17,20 lyase. The data set can be described thus: Inhibition of human CYP17 up to 10 uM using 17alpha-hydroxypregnenolone substrate relative to control. The procedure, abridged:
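CYP17 assay with 17α-hydroxypregnenolone substrate at 10 μM (Km 560 nM). Screening used 150 nM inhibitor, tested up to 10 μM. Values are the mean ± SDM of at least two experiments.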

For data set [4] the target is unchanged. Put plainly: Inhibition of human CYP17 using 17alpha-hydroxypregnenolone substrate.
Data set [5] can be described thus: Growth inhibition of human castration-resistant prostate cancer cells. The class given is functional, cell-based. As to conditions: Cancer cell lines; call rule not given here.
Data set [6] can be described thus: Mean residence time in SCID mouse at 100 mg/kg, sc. The class given is ADME, organism-based. Also on record: dose 100 mg/kg, route subcutaneous. As to conditions: in vivo. In outline: (§1)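 Male SCID mice were dosed subcutaneously at 50 or 100 mg/kg. Plasma levels were measured by reverse-phase HPLC against an internal standard, with a detection limit of 100 ng/mL and inter- and intra-assay variability under 10%. Parameters were calculated noncompartmentally from the plasma concentration–time profile.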

The nature of data set [7]: Mean residence time in SCID mouse at 50 mg/kg, sc. The class given is ADME, organism-based. Also on record: dose 50 mg/kg, route subcutaneous. As to conditions: in vivo. In outline: as §1
Data set [8] can be described thus: Cmax in SCID mouse at 100 mg/kg, sc. The class given is ADME, organism-based. More on the design: dose 100 mg/kg, route subcutaneous. As to conditions: in vivo. In outline: as §1
The test system of data set [9] is Mus musculus. The data set can be described thus: Elimination half life in SCID mouse at 50 mg/kg, sc. As to conditions: in vivo. Also on record: dose 50 mg/kg, route subcutaneous. The class given is ADME, organism-based. The procedure, abridged: as §1
Data set [10] in a line: Clearance in SCID mouse at 50 mg/kg, sc. The format is ADME, organism-based. Also on record: dose 50 mg/kg, route subcutaneous. As to conditions: in vivo. In outline:
as §1

A short description of data set [11]: AUC in SCID mouse at 100 mg/kg, sc. The format is ADME, organism-based. Also on record: dose 100 mg/kg, route subcutaneous. As to conditions: plasma. In outline:
as §1

Data set [12] in a line: AUC in SCID mouse at 50 mg/kg, sc. As to conditions: plasma. The format is ADME, organism-based. More on the design: dose 50 mg/kg, route subcutaneous. In outline: as §1
In data set [13] the test system is Plasma. Put plainly: Drug metabolism in mouse plasma assessed as retention time of metabolite by reverse phase HPLC method. The class given is ADME, cell-free. In outline: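 Mouse plasma was analysed by reverse-phase HPLC after subcutaneous dosing. The parent compound, an internal standard, the metabolite and endogenous components were resolved by retention time.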

For data set [14], the system named is LAPC4. Put plainly: Antitumor activity against human LAPC4 cells xenografted in SCID mouse assessed as reduction in tumor volume at 0.15 mmol/kg, sc dosed twice daily starting 1 day after tumor cell inoculation and measured after 16 weeks of treatment. The format is functional. The procedure, abridged: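 3 × 10^7 LAPC-4 cells were injected subcutaneously into the dorsal flank of male SCID mice. From 1 day after inoculation, mice received 0.15 mmol/kg s.c. twice daily, alongside vehicle and castrated groups. The dose was cut by 78.6% for one interval, then resumed. Tumour volume was measured weekly, and percent change was computed after 16 weeks.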

In data set [15] the test system is Mus musculus. The data set can be described thus: Volume of distribution in SCID mouse at 100 mg/kg, sc. The class given is ADME, organism-based. Also on record: dose 100 mg/kg, route subcutaneous. As to conditions: in vivo. In outline: as §1
In data set [16] the test system is Mus musculus. The data set can be described thus: Volume of distribution in SCID mouse at 50 mg/kg, sc. The class given is ADME, organism-based. As to conditions: in vivo. More on the design: dose 50 mg/kg, route subcutaneous. The procedure, abridged:
as §1

Data set [17] can be described thus: Tmax in SCID mouse at 50 mg/kg, sc. The format is ADME, organism-based. Also on record: dose 50 mg/kg, route subcutaneous. As to conditions: in vivo. The procedure, abridged:
as §1

A short description of data set [18]: Tmax in SCID mouse at 100 mg/kg, sc. The class given is ADME, organism-based. Also on record: dose 100 mg/kg, route subcutaneous. As to conditions: in vivo. In outline: as §1
Data set [19] deals with Mus musculus. Put plainly: Drug elimination constant in SCID mouse at 50 mg/kg, sc. The class given is ADME, organism-based. More on the design: dose 50 mg/kg, route subcutaneous. As to conditions: in vivo. In outline: as §1
Data set [20] is described as follows: Cmax in SCID mouse at 50 mg/kg, sc. The class given is ADME, organism-based. Also on record: dose 50 mg/kg, route subcutaneous. As to conditions: in vivo. The procedure, abridged:
as §1

For data set [21], the system named is LAPC4. Put plainly: Antitumor activity against human LAPC4 cells xenografted in SCID mouse assessed as tumor volume at 0.13 mmol/kg, sc dosed twice daily (reference value: 2410.28 mm3). The format is functional. For orientation: Xenograft models place foreign cells or tissue in a host animal.
Data set [22] has as its system LAPC4. Put plainly: Antitumor activity against human LAPC4 cells xenografted in SCID mouse assessed as regression of tumor volume at 0.13 mmol/kg, sc dosed twice daily. The format is functional.
The test system of data set [23] is Mus musculus. Put plainly: Elimination half life in SCID mouse at 100 mg/kg, sc. The class given is ADME, organism-based. Also on record: dose 100 mg/kg, route subcutaneous. As to conditions: in vivo. In outline: as §1
Data set [24] deals with LAPC4. Put plainly: Antitumor activity against human LAPC4 cells xenografted in SCID mouse with castration assessed as regression of tumor volume at 0.13 mmol/kg, sc dosed twice daily. The class given is functional.

With `C[C@]12CC[C@H](O)CC1=CC[C@@H]1[C@@H]2CC[C@]2(C)C(n3ccnc3)=CC[C@@H]12`, it took 0.05 µM to reach half-maximal inhibition in data set [1] (IC50). In the data set on Plasma [2], the Retention_time was 11.5 min.

Consider `C[C@]12CC[C@H](O)CC1=CC[C@@H]1[C@@H]2CC[C@]2(C)C(n3nccn3)=CC[C@@H]12`, for which the “inhibition (INH)” value in data set [3] is reported as “Not Active”.

`C[C@]12CC[C@H](O)CC1=CC[C@@H]1[C@@H]2CC[C@]2(C)C(n3ncnn3)=CC[C@@H]12`: in data set [3], the “inhibition (INH)” value was “Not Active”.

Turning to `C[C@]12CC[C@H](O)CC1=CC[C@@H]1[C@@H]2CC[C@]2(C)C(n3cnnn3)=CC[C@@H]12`, the “inhibition (INH)” value in [3] is recorded as “Not Active”.

As to `C[C@]12CCC(=O)C=C1CC[C@@H]1[C@@H]2CC[C@]2(C)C(n3cncn3)=CC[C@@H]12`, in [4], the IC50 (in general, the midpoint of a concentration-inhibition curve) is 0.055 µM; the Ki (in general, the dissociation constant of the complex between target and ligand, obtained from inhibition or displacement) amounted to 0.041 µM.

In [5], `CC(O)(CS(=O)(=O)c1ccc(F)cc1)C(=O)Nc1ccc(C#N)c(C(F)(F)F)c1` (centres undefined) [BICALUTAMIDE] yielded an IC50 of 18 µM.

Turning to `C[C@]12CC[C@H](O)CC1=CC[C@@H]1[C@@H]2CC[C@]2(C)C(n3cnc4ccccc43)=CC[C@@H]12` [GALETERONE], the MRT (as a rule, a mean duration of stay, worked out from the concentration-time curve) in data set [6] was 60.5 min; in data set [7], 65.4 min. The Cmax (in general, the highest concentration seen after dosing) was found to be 32.2 µg/mL in data set [8] and 16.8 µg/mL in data set [20]. The figures for the “beta t1/2” value in the data set on Mus musculus [9] and in the data set with Mus musculus [23] were 44.17 min and 36.6 min, respectively. The CL/F (commonly the apparent clearance, not corrected for the fraction that reaches the circulation) in data set [10] was 1.99 L/h/kg. The results for the AUC in [11] and in data set [12] were 30.2 µg·h/mL and 24 µg·h/mL, respectively. In addition, the Retention_time in the data set with Plasma [13] is reported as 17.3 min; in the data set on Plasma [2], 21.6 min. For the same compound, the inhibition in vivo (usually the change of the read-out against control, counted positive when it falls) at 150 µmol/kg in the data set with LAPC4 [14] is 93.8%. The Vd in the data set with Mus musculus [15] was 3.27639 L/kg; in the data set on Mus musculus [16], 2.09899 L/kg. Further, the time of peak concentration (Tmax) in data set [17] and in [18] was 30 min throughout. In the data set with Mus musculus [19], this compound gave a Kel of 0.942 h⁻¹. In the data set on LAPC4 [21], the Activity was 6.94 mm3. Also, the inhibition in vivo at 130 µmol/kg in the data set with LAPC4 [22] was 26.6%; in the data set with LAPC4 [24] it was 60.7%. The same compound showed an IC50 in [5] of 2.9 µM.
